Assay results from ChEMBL document CHEMBL4819032, “Structure-based design of highly selective 2,4,5-trisubstituted pyrimidine CDK9 inhibitors as anti-cancer agents” (Eur J Med Chem, 2021).
Calls of active or inactive are those of the source.

Experiments:
MDA-MB-468 = assay: Growth inhibition of human MDA-MB-468 cells after 48 hrs by MTT assay; type: functional
A2780 [1] = assay: Induction of cell cycle arrest in human A2780 cells assessed as accumulation at G1/G0 phase at 5 uM after 24 hrs by propidium iodide staining based flow cytometric analysis (reference value: 56.7%); type: functional
Summary of the method: (§1)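 4 × 10⁵ A2780 cells cultured 24 h in medium alone or with varying inhibitor concentrations, harvested into hypotonic fluorochrome solution (0.1% sodium citrate, 0.1% Triton X-100, propidium iodide, 100 ug/ml RNase A), and DNA content analysed by flow cytometry. Representative of three independent experiments.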

A2780 [2] = assay: Induction of apoptosis in human A2780 cells assessed as late apoptotic cells at 2 uM after 24 hrs by Annexin V-FITC/PI staining based flow cytometric analysis (reference value: 2.8%); type: functional
Summary of the method: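 A2780 cells cultured 24 h in medium alone or with varying inhibitor concentrations, then stained with FITC-annexin V/PI per kit protocol and analysed by flow cytometry. Run in triplicate and repeated at least twice; significance by one-way ANOVA, p < 0.01.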

HCT-116 = assay: Induction of apoptosis in human HCT-116 cells assessed as reduction in Mcl-1 protein expression at 5 uM after 6 to 12 hrs by Western blot analysis; type: functional, cell-based; conditions: time 6-12 hrs
A2780 [3] = assay: Induction of cell cycle arrest in human A2780 cells assessed as accumulation at pre-G1 phase at 0.5 uM after 24 hrs by propidium iodide staining based flow cytometric analysis (reference value: 1.2%); type: functional
A2780 [4] = assay: Induction of apoptosis in human A2780 cells assessed as reduction in Mcl-1 protein expression at 5 uM after 6 to 12 hrs by Western blot analysis; type: functional, cell-based; conditions: time 6-12 hrs
Summary of the method: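 A2780 cells treated for 6 or 12 h, then lysates analysed by Western blotting.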

Homo sapiens = species on record: Homo sapiens; assay: Selectivity index, ratio of Ki for inhibition of recombinant human full length CDK2/Cyclin A to Ki for inhibition of recombinant human full length CDK9/Cyclin T1
Summary of the method: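 Ratio of apparent Ki values for the two CDK/cyclin complexes. Each Ki is derived from an IC50 (10-point radiometric dose-response, ATP at Km(app)) using the kinase's Km(ATP). The selectivity index is defined as Ki(CDK2)/Ki(CDK9).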

A2780 [5] = assay: Induction of apoptosis in human A2780 cells assessed as reduction in XIAP protein expression after 24 hrs by Western blot analysis; type: functional, cell-based; conditions: dose 0.5-5 µM
Summary of the method: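 A2780 cells treated for 24 h over a concentration series, then lysates analysed by Western blotting.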

A2780 [6] = assay: Induction of cell cycle arrest in human A2780 cells assessed as accumulation at S phase at 1 uM after 24 hrs by propidium iodide staining based flow cytometric analysis (reference value: 20%); type: functional; summary of the method: as §1
[7] = biological target: Mitogen-activated protein kinase kinase kinase 9 (Homo sapiens) (UniProt P80192); assay: Inhibition of recombinant human full length MLK1 (134 to 414 residues)using casein as substrate incubated for 40 mins by scintillation counting method
Summary of the method: (§2)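 The 60-kinase diversity panel was run as a radiometric assay with ATP at each kinase's Km(app). Compound was tested at one fixed concentration across all kinases.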

HT-29 = assay: Growth inhibition of human HT-29 cells after 48 hrs by MTT assay; type: functional
A2780 [8] = assay: Growth inhibition of human A2780 cells after 48 hrs by MTT assay; type: functional
[9] = biological target: Vascular endothelial growth factor receptor 2 (Homo sapiens) (UniProt P35968); assay: Inhibition of recombinant human KDR 790 to end residues ) using myelin basic protein as substrate incubated for 40 mins by scintillation counting method; summary of the method: as §2
Vascular endothelial growth factor receptor 2 (Homo sapiens), sequence (P35968 whole entry): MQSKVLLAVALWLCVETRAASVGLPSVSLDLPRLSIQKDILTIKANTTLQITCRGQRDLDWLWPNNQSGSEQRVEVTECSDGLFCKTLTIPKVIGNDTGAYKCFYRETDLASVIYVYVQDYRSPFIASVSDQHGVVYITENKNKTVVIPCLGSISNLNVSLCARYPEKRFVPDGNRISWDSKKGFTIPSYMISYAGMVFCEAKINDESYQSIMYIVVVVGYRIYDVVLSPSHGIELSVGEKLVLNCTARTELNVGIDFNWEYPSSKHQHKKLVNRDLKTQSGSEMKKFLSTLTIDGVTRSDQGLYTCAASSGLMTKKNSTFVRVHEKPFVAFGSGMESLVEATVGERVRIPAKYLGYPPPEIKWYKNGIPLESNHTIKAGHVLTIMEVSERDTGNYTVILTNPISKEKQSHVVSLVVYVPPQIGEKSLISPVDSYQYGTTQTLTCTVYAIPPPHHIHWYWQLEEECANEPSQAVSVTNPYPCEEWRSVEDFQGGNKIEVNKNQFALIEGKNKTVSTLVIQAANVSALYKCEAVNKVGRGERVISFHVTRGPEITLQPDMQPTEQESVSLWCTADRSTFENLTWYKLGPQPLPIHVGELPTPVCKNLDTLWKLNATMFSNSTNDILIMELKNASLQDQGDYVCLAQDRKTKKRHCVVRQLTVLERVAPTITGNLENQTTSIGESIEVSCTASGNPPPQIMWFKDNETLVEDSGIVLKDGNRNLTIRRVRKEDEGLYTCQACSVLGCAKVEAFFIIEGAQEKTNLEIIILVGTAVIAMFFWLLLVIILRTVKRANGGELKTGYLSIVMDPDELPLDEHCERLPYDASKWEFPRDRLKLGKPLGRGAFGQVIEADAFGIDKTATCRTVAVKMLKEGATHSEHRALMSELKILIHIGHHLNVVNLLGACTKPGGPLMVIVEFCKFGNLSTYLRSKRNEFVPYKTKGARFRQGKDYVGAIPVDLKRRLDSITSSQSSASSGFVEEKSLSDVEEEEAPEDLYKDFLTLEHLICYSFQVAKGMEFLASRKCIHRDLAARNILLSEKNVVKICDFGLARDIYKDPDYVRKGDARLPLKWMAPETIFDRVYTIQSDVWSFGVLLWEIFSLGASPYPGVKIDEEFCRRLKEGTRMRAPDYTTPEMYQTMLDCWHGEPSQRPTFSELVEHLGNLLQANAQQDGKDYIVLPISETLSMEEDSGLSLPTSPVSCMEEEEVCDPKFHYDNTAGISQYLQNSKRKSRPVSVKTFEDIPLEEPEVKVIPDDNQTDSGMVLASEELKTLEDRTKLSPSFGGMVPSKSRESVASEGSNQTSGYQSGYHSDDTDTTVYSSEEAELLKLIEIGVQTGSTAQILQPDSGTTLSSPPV

Mitogen-activated protein kinase kinase kinase 9 (Homo sapiens), sequence (P80192 whole entry, looked up, the tested form may be a part): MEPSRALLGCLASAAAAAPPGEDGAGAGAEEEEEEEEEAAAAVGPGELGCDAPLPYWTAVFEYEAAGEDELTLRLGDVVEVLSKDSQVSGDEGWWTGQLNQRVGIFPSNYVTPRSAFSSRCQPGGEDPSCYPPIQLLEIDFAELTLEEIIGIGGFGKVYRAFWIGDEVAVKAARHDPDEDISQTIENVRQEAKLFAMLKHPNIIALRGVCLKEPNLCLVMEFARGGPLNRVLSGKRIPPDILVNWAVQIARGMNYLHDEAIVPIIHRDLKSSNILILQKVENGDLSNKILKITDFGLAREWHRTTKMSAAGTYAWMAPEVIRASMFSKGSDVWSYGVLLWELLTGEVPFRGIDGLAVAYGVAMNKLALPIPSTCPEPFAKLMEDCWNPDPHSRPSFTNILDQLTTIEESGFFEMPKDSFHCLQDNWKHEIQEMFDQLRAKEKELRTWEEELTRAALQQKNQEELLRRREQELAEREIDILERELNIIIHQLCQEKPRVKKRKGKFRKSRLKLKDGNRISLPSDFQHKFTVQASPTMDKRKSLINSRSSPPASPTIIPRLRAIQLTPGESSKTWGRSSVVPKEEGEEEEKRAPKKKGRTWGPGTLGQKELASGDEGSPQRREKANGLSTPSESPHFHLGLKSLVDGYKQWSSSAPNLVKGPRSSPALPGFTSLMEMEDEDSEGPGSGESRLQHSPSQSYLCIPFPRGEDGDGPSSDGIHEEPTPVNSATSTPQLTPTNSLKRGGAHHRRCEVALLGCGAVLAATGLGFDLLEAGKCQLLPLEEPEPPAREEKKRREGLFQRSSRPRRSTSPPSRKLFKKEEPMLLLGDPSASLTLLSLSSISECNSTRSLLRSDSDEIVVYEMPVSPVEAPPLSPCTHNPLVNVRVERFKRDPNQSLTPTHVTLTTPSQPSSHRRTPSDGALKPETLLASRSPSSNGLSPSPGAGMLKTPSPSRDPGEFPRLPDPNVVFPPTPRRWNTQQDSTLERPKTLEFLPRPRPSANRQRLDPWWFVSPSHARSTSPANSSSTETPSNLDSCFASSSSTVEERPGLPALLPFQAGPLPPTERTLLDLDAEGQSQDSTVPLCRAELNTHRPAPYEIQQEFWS

For `CNc1nc(C)c(-c2nc(Nc3cccc(N4CCN5CCC4CC5)c3)ncc2C)s1`, the GI50 (MDA-MB-468) was 1460 nM, the Activity (A2780 [1]) was 31.5% and the Activity (A2780 [2]) was 15.5%. For the same molecule, the Activity (HCT-116) was “Active”, the Activity (A2780 [3]) was 2% and the Activity (A2780 [4]) was “Active”. The Ratio Ki (Homo sapiens) was 125, the Activity (A2780 [5]) was “Dose-Dependent Effect” and the Activity (A2780 [6]) was 7.6%. The inhibition [7] was “Active”, the GI50 (HT-29) was 2100 nM and the GI50 (A2780 [8]) was 640 nM. For the same molecule, the inhibition [9] was “Active”.
